Results published in ChEMBL document CHEMBL1139834, “Synthesis and structure-activity relationships of new benzodioxinic lactones as potential anticancer drugs” (J Med Chem, 2007).

Experiments:
Type in all cases: functional
UACC-62 = test: Antitumor activity against human UACC62 cell line
Procedure, shortened: (§1)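 Human tumour cell lines from a selected panel. GI50 is the concentration giving 50% growth inhibition, averaged from at least two determinations. LC50 is the concentration killing 50% of cells in a […] assay.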

A498 = test: Antitumor activity against human A498 cell line
Procedure, shortened: (§2)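 Human tumour cell line panel. GI50 is the concentration giving 50% growth inhibition, averaged over at least two determinations. LC50 is the concentration killing 50% of cells in a […] assay.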

SNB-19 = test: Antitumor activity against human SNB19 cell line; procedure, shortened: as §2
SF-268 = test: Antitumor activity against human SF268 cell line; procedure, shortened: as §2
MCF7 = test: Antitumor activity against human MCF7 cell line; procedure, shortened: as §2
CCRF-CEM = test: Antitumor activity against human CCRF-CEM cell line; procedure, shortened: as §2
HCC 2998 = test: Antitumor activity against human HCC2998 cell line; details: read-out: LC50 (the source's name); procedure, shortened: as §2
Malme-3M = test: Antitumor activity against human MALME3M cell line; procedure, shortened: as §2
TK-10 = test: Antitumor activity against human TK10 cell line; procedure, shortened: as §1
MDA-N = test: Antitumor activity against human MDA-N cell line; procedure, shortened: as §2
HT-29 = test: Antitumor activity against human HT29 cell line
SF-539 = test: Antitumor activity against human SF539 cell line; procedure, shortened: as §2
MDA-MB-435 = test: Antitumor activity against human MDA-MB-435 cell line; procedure, shortened: as §2
BT-549 = test: Antitumor activity against human BT549 cell line; procedure, shortened: as §2
HOP-62 = test: Antitumor activity against human HOP62 cell line; procedure, shortened: as §2
NCI-H322M = test: Antitumor activity against human NCI-H322M cell line; procedure, shortened: as §2
OVCAR-4 = test: Antitumor activity against human OVCAR4 cell line; procedure, shortened: as §2
[1] = read-out: LC50 (the source's name)

CCCCc1c2c(c(C)c3c1C(=O)OC3)Oc1ccccc1O2
GI50 (UACC-62): 0.49 µM
CC50 (UACC-62; [1]): 100 µM
GI50 (A498): 0.776 µM
CC50 (A498; [1]): 100 µM
GI50 (SNB-19): 0.589 µM
CC50 (SNB-19; [1]): 100 µM
GI50 (SF-268): 0.977 µM
CC50 (SF-268; [1]): 100 µM
GI50 (MCF7): 1.23 µM
CC50 (MCF7; [1]): 100 µM
GI50 (CCRF-CEM): 0.501 µM
CC50 (CCRF-CEM; [1]): 100 µM
CC50 (HCC 2998): 40 µM
GI50 (Malme-3M): 0.447 µM
CC50 (Malme-3M; [1]): 100 µM
GI50 (TK-10): 1.51 µM
CC50 (TK-10; [1]): 100 µM
GI50 (MDA-N): 0.117 µM
CC50 (MDA-N; [1]): 60 µM
GI50 (HT-29): 0.331 µM
CC50 (HT-29; [1]): 100 µM
GI50 (SF-539): 0.339 µM
CC50 (SF-539; [1]): 10 µM
GI50 (MDA-MB-435): 0.158 µM
CC50 (MDA-MB-435; [1]): 40 µM
GI50 (BT-549): 21.4 µM
CC50 (BT-549; [1]): 100 µM
GI50 (HOP-62): 1.45 µM
CC50 (HOP-62; [1]): 100 µM
GI50 (NCI-H322M): 0.933 µM
CC50 (NCI-H322M; [1]): 100 µM
GI50 (OVCAR-4): 1.95 µM
CC50 (OVCAR-4; [1]): 100 µM
